The target of assay [1] is Activin receptor type-1 (Homo sapiens) (UniProt Q04771). Kind of assay: Binding affinity to wild-type human ACVR1 (C188 to C509 residues) expressed in bacterial expression system assessed as residual binding level at 1 uM by Kinomescan method relative to control.
In assay [2] the target is Activin receptor type-2A (Homo sapiens) (UniProt P27037). Description: Binding affinity to wild-type human ACVR2A (V171 to T499 residues) expressed in bacterial expression system assessed as residual binding level at 1 uM by Kinomescan method relative to control.
Chain of Activin receptor type-2A (Homo sapiens) (P27037 whole entry, the tested form may be a part): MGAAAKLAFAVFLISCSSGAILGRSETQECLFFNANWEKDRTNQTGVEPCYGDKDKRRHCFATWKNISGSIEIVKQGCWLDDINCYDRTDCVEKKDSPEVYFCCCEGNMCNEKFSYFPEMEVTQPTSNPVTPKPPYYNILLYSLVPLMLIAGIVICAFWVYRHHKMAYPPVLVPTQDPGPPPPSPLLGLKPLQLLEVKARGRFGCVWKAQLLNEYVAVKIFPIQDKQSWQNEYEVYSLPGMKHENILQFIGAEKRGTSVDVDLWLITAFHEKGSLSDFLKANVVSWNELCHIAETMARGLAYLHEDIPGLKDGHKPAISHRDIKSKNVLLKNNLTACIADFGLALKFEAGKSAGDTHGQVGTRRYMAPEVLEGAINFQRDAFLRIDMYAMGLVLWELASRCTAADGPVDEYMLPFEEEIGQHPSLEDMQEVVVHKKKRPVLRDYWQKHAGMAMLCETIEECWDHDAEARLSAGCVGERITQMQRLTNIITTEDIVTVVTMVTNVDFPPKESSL
In assay [3] the target is Tyrosine-protein kinase Blk (Homo sapiens, UniProt P51451). Kind of assay: Binding affinity to wild-type human partial length BLK (G211 to L503 residues) expressed in bacterial expression system assessed as residual binding level at 1 uM by Kinomescan method relative to control.
Chain of Tyrosine-protein kinase Blk (P51451 2-505 limits assumed): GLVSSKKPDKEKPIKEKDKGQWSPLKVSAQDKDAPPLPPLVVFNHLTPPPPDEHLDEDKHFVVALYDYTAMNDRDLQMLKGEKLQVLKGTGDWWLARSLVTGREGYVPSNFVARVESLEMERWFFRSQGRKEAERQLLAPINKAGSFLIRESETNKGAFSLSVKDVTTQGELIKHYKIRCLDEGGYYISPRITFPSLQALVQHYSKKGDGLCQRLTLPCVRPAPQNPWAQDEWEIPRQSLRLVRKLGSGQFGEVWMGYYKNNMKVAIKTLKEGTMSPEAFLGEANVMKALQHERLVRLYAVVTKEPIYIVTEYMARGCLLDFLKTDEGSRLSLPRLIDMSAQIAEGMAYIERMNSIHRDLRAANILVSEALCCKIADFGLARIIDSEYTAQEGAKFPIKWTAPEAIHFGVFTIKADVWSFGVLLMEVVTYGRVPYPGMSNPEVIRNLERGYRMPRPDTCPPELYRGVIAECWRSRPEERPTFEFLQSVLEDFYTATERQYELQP
Assay [4] deals with Bone morphogenetic protein receptor type-2 (Homo sapiens) (UniProt Q13873). Kind of assay: Binding affinity to wild-type human partial length BMPR2 (R179 to Q526 residues) expressed in mammalian expression system assessed as residual binding level at 1 uM by Kinomescan method relative to control.
Assay [5] concerns the target Cytoplasmic tyrosine-protein kinase BMX (Homo sapiens) (UniProt P51813). Description: Binding affinity to wild-type human full length BMX (M1 to H675 residues) expressed in bacterial expression system assessed as residual binding level at 1 uM by Kinomescan method relative to control.
For assay [6], the target named is Calcium/calmodulin-dependent protein kinase type 1B (Homo sapiens) (UniProt Q6P2M8). Description: Binding affinity to wild-type human partial length CAMK1B (W9 to A311 residues) expressed in mammalian expression system assessed as residual binding level at 1 uM by Kinomescan method relative to control.
For assay [7], the target named is Calcium/calmodulin-dependent protein kinase kinase 2 (Homo sapiens) (UniProt Q96RR4). Kind of assay: Binding affinity to wild-type human partial length CAMKK2 (D65 to V471 residues) expressed in bacterial expression system assessed as residual binding level at 1 uM by Kinomescan method relative to control.
For assay [8], the target named is Casein kinase I isoform gamma-2 (Homo sapiens) (UniProt P78368). Kind of assay: Binding affinity to wild-type human full length CSNK1G2 (M1 to K415 residues) expressed in bacterial expression system assessed as residual binding level at 1 uM by Kinomescan method relative to control.
The target in assay [9] is Serine/threonine-protein kinase DCLK1 (Homo sapiens) (UniProt O15075). Description: Binding affinity to wild-type human partial length DCAMKL1 (L270 to A662 residues) expressed in mammalian expression system assessed as residual binding level at 1 uM by Kinomescan method relative to control.
Assay [10] concerns the target Discoidin domain-containing receptor 2 (Homo sapiens) (UniProt Q16832). Kind of assay: Binding affinity to wild-type human partial length DDR2 (V555 to E855 residues) expressed in mammalian expression system assessed as residual binding level at 1 uM by Kinomescan method relative to control.
Assay [11] concerns Epidermal growth factor receptor (Homo sapiens), P00533 [UNDEFINED MUTATION]. Description: Binding affinity to human partial length EGFR L747-T751del/Sins mutant expressed in bacterial expression system assessed as residual binding level at 1 uM by Kinomescan method relative to control. In short, it runs like this:
(§1)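 Kinome-wide selectivity panel run by the KINOMEscan method, with the test compound at a single concentration of 1 μM. Wild-type and mutant kinases were profiled in the same screen.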

In assay [12] the target is Focal adhesion kinase 1 (Homo sapiens) (UniProt Q05397). Description: Binding affinity to wild-type human partial length FAK (D402 to R696 residues) expressed in bacterial expression system assessed as residual binding level at 1 uM by Kinomescan method relative to control.
For assay [13], the target named is Fibroblast growth factor receptor 3 (Homo sapiens) (UniProt P22607). Description: Binding affinity to wild-type human partial length FGFR3 (R442 to S771 residues) expressed in bacterial expression system assessed as residual binding level at 1 uM by Kinomescan method relative to control.
For assay [14], the system named is Mast/stem cell growth factor receptor Kit (Homo sapiens), P10721 [D816V]. Description: Binding affinity to human partial length KIT D816V mutant (I571 to D952 residues) expressed in bacterial expression system assessed as residual binding level at 1 uM by Kinomescan method relative to control. In outline: as §1
The target of assay [15] is Leucine-rich repeat serine/threonine-protein kinase 2 (Homo sapiens) (UniProt Q5S007). Description: Binding affinity to wild-type human partial length LRRK2 (H970 to E2527 residues) expressed in mammalian expression system assessed as residual binding level at 1 uM by Kinomescan method relative to control.
The target in assay [16] is Mitogen-activated protein kinase kinase kinase 11 (Homo sapiens) (UniProt Q16584). Description: Binding affinity to wild-type human partial length MLK3 (I77 to W399 residues) expressed in bacterial expression system assessed as residual binding level at 1 uM by Kinomescan method relative to control.
Chain of Mitogen-activated protein kinase kinase kinase 11 (Homo sapiens) (Q16584 whole entry, looked up, the tested form may be a part): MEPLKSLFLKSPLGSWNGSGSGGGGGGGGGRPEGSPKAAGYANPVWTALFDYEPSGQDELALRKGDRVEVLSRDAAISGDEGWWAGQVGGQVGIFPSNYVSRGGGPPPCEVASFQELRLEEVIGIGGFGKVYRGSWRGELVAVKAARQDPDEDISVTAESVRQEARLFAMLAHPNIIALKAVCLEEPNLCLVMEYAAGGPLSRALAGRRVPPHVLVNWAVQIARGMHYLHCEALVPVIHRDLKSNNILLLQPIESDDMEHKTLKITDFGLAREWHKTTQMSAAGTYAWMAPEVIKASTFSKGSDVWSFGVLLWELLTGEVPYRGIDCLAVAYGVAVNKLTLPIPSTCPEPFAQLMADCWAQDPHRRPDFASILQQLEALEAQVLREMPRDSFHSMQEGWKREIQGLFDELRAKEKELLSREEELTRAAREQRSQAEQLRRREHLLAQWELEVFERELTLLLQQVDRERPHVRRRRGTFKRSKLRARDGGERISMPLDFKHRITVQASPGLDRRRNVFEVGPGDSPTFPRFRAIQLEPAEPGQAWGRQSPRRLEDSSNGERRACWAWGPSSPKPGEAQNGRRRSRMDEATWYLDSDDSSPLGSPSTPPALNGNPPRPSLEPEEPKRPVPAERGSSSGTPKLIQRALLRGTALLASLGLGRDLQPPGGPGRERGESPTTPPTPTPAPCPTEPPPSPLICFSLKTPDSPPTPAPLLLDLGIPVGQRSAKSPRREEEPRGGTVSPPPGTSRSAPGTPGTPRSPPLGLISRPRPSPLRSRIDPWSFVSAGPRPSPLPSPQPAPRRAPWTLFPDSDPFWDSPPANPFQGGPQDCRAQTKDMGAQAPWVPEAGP
For assay [17], the target named is Serine/threonine-protein kinase mTOR (Homo sapiens) (UniProt P42345). Description: Binding affinity to wild-type human partial length MTOR (L1382 to W2549 residues) expressed in mammalian expression system assessed as residual binding level at 1 uM by Kinomescan method relative to control.
Assay [18] concerns the target Myosin light chain kinase family member 4 (Homo sapiens) (UniProt Q86YV6). Kind of assay: Binding affinity to wild-type human partial length MYLK4 (V79 to S380 residues) expressed in bacterial expression system assessed as residual binding level at 1 uM by Kinomescan method relative to control.
Assay [19] has as its system Phosphatidylinositol 4,5-bisphosphate 3-kinase catalytic subunit alpha isoform (Homo sapiens), P42336 [C420R]. Kind of assay: Binding affinity to human partial length PIK3CA C420R mutant (R108 to N1068 residues) expressed in mammalian expression system assessed as residual binding level at 1 uM by Kinomescan method relative to control.
The target in assay [20] is Serine/threonine-protein kinase tousled-like 2 (Homo sapiens) (UniProt Q86UE8). Kind of assay: Binding affinity to wild-type human partial length TLK2 (E424 to N749 residues) expressed in bacterial expression system assessed as residual binding level at 1 uM by Kinomescan method relative to control.
Chain of Serine/threonine-protein kinase tousled-like 2 (Homo sapiens) (Q86UE8 whole entry, looked up, the tested form may be a part): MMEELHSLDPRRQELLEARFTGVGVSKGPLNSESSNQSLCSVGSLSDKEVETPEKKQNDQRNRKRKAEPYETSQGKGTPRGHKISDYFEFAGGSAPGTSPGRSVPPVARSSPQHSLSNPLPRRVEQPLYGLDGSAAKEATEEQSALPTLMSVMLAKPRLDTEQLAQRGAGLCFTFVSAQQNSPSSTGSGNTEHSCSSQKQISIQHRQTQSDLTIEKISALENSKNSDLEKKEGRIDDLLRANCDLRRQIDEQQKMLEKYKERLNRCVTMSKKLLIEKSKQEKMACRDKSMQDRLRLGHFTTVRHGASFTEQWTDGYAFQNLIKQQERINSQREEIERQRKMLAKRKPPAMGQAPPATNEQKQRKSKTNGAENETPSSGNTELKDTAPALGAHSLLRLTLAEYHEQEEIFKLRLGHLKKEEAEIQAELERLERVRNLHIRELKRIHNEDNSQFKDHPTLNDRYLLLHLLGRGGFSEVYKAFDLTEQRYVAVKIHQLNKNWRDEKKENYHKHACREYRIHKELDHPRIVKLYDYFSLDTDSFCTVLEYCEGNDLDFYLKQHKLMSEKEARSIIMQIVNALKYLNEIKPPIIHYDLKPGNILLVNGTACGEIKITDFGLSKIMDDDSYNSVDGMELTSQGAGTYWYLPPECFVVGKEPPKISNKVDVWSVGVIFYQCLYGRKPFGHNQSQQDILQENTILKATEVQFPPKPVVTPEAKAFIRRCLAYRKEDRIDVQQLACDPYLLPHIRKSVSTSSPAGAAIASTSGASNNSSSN
For assay [21], the target named is Non-receptor tyrosine-protein kinase TYK2 (Homo sapiens) (UniProt P29597). Description: Binding affinity to wild-type human partial length TYK2 JH2 pseudokinase domain (G556 to D888 residues) expressed in mammalian expression system assessed as residual binding level at 1 uM by Kinomescan method relative to control.
Assay [22] concerns the target Tyrosine-protein kinase receptor TYRO3 (Homo sapiens) (UniProt Q06418). Kind of assay: Binding affinity to wild-type human partial length TYRO3 (S497 to T814 residues) expressed in bacterial expression system assessed as residual binding level at 1 uM by Kinomescan method relative to control.
Assay [23] deals with STE20-like serine/threonine-protein kinase (Homo sapiens, UniProt Q9H2G2). Description: Inhibition of recombinant full length GST-tagged human SLK expressed in baculovirus expression system by LanthaScreen assay. In general terms: Time-resolved FRET reads energy transfer from a long-lived donor to a nearby acceptor.
Another assay concerns the target Activated CDC42 kinase 1 (Homo sapiens, UniProt Q07912). Kind of assay: Inhibition of recombinant GST-tagged human TNK2 catalytic/cytoplasmic domain (110 to 476 residues) expressed in baculovirus expression system by LanthaScreen assay.

The structures appear in SMILES notation.

Chain of Discoidin domain-containing receptor 2 (Homo sapiens) (Q16832 whole entry, the tested form may be a part): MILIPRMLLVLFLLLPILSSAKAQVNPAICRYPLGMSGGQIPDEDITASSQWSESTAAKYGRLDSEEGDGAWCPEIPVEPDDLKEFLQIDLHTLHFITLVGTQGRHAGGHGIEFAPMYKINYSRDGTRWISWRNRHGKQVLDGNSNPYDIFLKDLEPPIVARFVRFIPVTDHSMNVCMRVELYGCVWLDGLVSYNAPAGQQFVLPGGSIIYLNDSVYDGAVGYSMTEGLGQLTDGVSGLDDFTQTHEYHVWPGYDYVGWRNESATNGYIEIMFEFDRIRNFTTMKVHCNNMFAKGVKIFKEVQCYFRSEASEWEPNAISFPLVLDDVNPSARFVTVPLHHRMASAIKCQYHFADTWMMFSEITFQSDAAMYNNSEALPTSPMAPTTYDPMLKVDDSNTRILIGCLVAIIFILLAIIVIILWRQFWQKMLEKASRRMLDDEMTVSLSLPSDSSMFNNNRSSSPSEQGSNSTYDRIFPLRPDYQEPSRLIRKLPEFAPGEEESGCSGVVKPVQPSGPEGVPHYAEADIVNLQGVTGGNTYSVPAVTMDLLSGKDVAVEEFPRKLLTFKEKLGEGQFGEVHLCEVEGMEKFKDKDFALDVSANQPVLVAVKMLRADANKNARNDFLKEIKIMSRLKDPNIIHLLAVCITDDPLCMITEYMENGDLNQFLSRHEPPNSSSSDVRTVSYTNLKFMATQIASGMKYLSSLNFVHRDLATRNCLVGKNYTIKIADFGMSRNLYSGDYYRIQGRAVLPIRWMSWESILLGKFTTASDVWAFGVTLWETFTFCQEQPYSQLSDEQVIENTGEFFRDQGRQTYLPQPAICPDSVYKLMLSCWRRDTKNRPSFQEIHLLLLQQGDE
Chain of Tyrosine-protein kinase receptor TYRO3 (Homo sapiens) (Q06418 whole entry, the tested form may be a part): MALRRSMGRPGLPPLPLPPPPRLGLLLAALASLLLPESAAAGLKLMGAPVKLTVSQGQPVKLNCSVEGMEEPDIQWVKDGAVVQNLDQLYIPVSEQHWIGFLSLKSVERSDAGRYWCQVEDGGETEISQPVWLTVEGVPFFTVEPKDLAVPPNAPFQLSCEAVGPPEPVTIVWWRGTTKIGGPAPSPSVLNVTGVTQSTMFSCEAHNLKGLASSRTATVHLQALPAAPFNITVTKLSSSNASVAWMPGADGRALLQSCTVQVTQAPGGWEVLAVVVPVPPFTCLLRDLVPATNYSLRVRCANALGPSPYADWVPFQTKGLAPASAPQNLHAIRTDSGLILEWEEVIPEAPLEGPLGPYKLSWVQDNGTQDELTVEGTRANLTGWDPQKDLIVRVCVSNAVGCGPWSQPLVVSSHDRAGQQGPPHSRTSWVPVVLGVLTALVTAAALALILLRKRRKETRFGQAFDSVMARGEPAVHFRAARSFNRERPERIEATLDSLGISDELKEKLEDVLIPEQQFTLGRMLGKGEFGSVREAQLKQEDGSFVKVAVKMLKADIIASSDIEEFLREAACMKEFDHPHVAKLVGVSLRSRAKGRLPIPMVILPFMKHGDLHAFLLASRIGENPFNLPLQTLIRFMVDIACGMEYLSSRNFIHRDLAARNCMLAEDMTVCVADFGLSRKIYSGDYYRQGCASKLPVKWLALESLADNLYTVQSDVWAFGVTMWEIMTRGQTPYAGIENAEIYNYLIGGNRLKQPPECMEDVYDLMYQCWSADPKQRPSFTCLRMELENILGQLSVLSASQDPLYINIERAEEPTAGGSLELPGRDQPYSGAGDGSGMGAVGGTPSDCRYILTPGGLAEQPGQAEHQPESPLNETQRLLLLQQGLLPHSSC
Chain of Cytoplasmic tyrosine-protein kinase BMX (Homo sapiens) (P51813 whole entry, the tested form may be a part): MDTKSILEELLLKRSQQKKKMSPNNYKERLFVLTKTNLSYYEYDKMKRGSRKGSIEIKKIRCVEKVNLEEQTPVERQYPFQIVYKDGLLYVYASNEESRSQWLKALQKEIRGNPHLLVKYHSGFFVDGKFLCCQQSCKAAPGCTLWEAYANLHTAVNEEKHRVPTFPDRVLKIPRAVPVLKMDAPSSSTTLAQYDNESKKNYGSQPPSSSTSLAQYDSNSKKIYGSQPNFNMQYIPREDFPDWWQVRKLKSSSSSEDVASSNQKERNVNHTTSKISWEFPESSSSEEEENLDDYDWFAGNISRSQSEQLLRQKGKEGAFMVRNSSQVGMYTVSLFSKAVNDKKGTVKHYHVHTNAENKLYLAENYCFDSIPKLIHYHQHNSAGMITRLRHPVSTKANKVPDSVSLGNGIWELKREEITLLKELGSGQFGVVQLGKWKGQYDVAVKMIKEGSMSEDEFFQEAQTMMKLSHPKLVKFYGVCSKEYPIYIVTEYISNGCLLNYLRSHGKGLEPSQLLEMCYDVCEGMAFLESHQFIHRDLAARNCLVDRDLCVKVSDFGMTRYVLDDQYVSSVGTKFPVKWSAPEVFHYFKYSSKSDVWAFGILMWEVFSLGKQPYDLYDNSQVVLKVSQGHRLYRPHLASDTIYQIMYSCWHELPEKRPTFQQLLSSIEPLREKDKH

As to `C=CC(=O)Nc1cc(Nc2ncc(Cl)c(Nc3ccccc3S(=O)(=O)C(C)C)n2)c(OC)cc1N(C)CCN(C)C`, the Activity came to 9% in assay [1]; 96% in assay [2]; 0.05% in [3]; 95% in assay [4]; 4.5% in [5]; 15% in assay [6]. Also, the Activity in assay [7] is 1.6%; in assay [8] it was 74%; in assay [9], 14%; in [10], 77%; in [11] it was 0.45%; in [12], 0%. The Activity in assay [13] is 19%; in [14] it was 26%; in [15] it was 1.7%; in assay [16] it was 82%; in assay [17], 100%; in [18], 98%. Besides, the Activity in assay [19] was 87%; in assay [20], 93%; in assay [21] it was 100%; in assay [22], 51%. Moreover, the results for the IC50 (in assay [23]; on Activated CDC42 kinase 1) were 58 nM and 13 nM, respectively.

The values above are taken from ChEMBL document CHEMBL4382192, “Discovery of a potent dual ALK and EGFR T790M inhibitor” (Eur J Med Chem, 2017).
